Reference: ChEMBL document CHEMBL1153712, “Design, synthesis and bioactivity of catechin/epicatechin and 2-azetidinone derived chimeric molecules” (2009)
Active and inactive are the calls of the source. The calls are words filed in the database; no cut-off is given here.

molecular target: T1, Ribonuclease pancreatic (Bos taurus) (UniProt P61823); assay: Inhibition of bovine pancreatic RNase A assessed as degradation of 18s rRNA after 1 hr by agarose gel based assay
T1 sequence (whole entry): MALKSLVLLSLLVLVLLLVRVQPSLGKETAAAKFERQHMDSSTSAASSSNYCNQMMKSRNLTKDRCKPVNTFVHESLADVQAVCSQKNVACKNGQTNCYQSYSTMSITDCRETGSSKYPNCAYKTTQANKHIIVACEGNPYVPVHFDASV
How it was run: (§1)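 Qualitative agarose-gel assay. RNase A was preincubated with compounds for 1 h at 37 °C. RNA substrate was then added and digested for 15 minutes. Samples were mixed with 40% sucrose and 0.25% bromophenol blue in 1× TAE and run on a 1.1% agarose gel. Degradation of 28S and 18S rRNA bands was scored.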

Row | Inhibition (qualitative, active/not active) | Structure (SMILES)
1 | inactive | Oc1cc(O)c2c(c1)O[C@H](c1ccc(O)c(O)c1)[C@@H](O)C2
2 | Active | O=C1[C@@H](CCn2cc(CO[C@H]3Cc4c(O)cc(O)cc4O[C@@H]3c3ccc(O)c(O)c3)nn2)[C@@H](c2ccccc2)N1c1ccccc1 (mixture of isomers)
3 | Active | COc1ccc([C@@H]2[C@H](CCn3cc(CO[C@H]4Cc5c(O)cc(O)cc5O[C@@H]4c4ccc(O)c(O)c4)nn3)C(=O)N2c2ccccc2)cc1 (mixture of isomers)
4 | Active | O=C1[C@@H](CCn2cc(CO[C@@H]3Cc4c(O)cc(O)cc4O[C@@H]3c3ccc(O)c(O)c3)nn2)[C@@H](c2ccccc2)N1c1ccccc1 (mixture of isomers)
5 | Active | COc1ccc([C@@H]2[C@H](CCn3cc(CO[C@@H]4Cc5c(O)cc(O)cc5O[C@@H]4c4ccc(O)c(O)c4)nn3)C(=O)N2c2ccccc2)cc1 (mixture of isomers)
6 | inactive | Oc1cc(O)c2c(c1)O[C@H](c1ccc(O)c(O)c1)[C@H](O)C2

molecular target: T1, Ribonuclease pancreatic (Bos taurus); assay: Inhibition of bovine pancreatic RNase A assessed as degradation of 28s rRNA after 1 hr by agarose gel based assay; how it was run: as §1

Row | inhibition | Structure (SMILES)
7 | inactive | O=C1[C@@H](CCn2cc(CO[C@H]3Cc4c(O)cc(O)cc4O[C@@H]3c3ccc(O)c(O)c3)nn2)[C@@H](c2ccccc2)N1c1ccccc1 (mixture of isomers)
8 | inactive | COc1ccc([C@@H]2[C@H](CCn3cc(CO[C@H]4Cc5c(O)cc(O)cc5O[C@@H]4c4ccc(O)c(O)c4)nn3)C(=O)N2c2ccccc2)cc1 (mixture of isomers)
9 | inactive | O=C1[C@@H](CCn2cc(CO[C@@H]3Cc4c(O)cc(O)cc4O[C@@H]3c3ccc(O)c(O)c3)nn2)[C@@H](c2ccccc2)N1c1ccccc1 (mixture of isomers)
10 | inactive | COc1ccc([C@@H]2[C@H](CCn3cc(CO[C@@H]4Cc5c(O)cc(O)cc5O[C@@H]4c4ccc(O)c(O)c4)nn3)C(=O)N2c2ccccc2)cc1 (mixture of isomers)

system: Escherichia coli; assay: Antibacterial activity against Escherichia coli at 1 mmol after 48 hrs by disk diffusion assay; type: functional
How it was run: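 Disc diffusion on agar. A colony was grown in nutrient broth for 2.5 h and spread over dried plates. Sterile 6 mm paper discs carried 1 mmol of compound. Plates were held at 37 °C and read at 48 h for inhibition-zone diameter. Controls were ampicillin (standard) and a DMSO-only disc.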

Row | Structure (SMILES) | Activity | diameter of the inhibition zone (DIZ) [mm]
11 | COc1ccc([C@@H]2[C@H](CCN=[N+]=[N-])C(=O)N2c2ccccc2)cc1 | inactive | –
12 | O=C1[C@@H](CCn2cc(CO[C@H]3Cc4c(O)cc(O)cc4O[C@@H]3c3ccc(O)c(O)c3)nn2)[C@@H](c2ccccc2)N1c1ccccc1 (mixture of isomers) | – | 9
13 | [N-]=[N+]=NCC[C@@H]1C(=O)N(c2ccccc2)[C@@H]1c1ccccc1 | inactive | –
14 | COc1ccc([C@@H]2[C@H](CCO)C(=O)N2c2ccccc2)cc1 | inactive | –
15 | COc1ccc([C@@H]2[C@H](CCn3cc(CO[C@H]4Cc5c(O)cc(O)cc5O[C@@H]4c4ccc(O)c(O)c4)nn3)C(=O)N2c2ccccc2)cc1 (mixture of isomers) | – | 6
16 | O=C1[C@@H](CCn2cc(CO[C@@H]3Cc4c(O)cc(O)cc4O[C@@H]3c3ccc(O)c(O)c3)nn2)[C@@H](c2ccccc2)N1c1ccccc1 (mixture of isomers) | – | 9
17 | COc1ccc([C@@H]2[C@H](CCn3cc(CO[C@@H]4Cc5c(O)cc(O)cc5O[C@@H]4c4ccc(O)c(O)c4)nn3)C(=O)N2c2ccccc2)cc1 (mixture of isomers) | – | 6
18 | O=C1[C@@H](CCO)[C@@H](c2ccccc2)N1c1ccccc1 | inactive | –
